Legend:
[1] = system: Human immunodeficiency virus 1; test: Resistance factor, ratio of EC50 for HIV1 harboring reverse transcriptase K103N mutant to EC50 for wild-type HIV-1 3B; format: functional
How it was run: (§1)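 Resistance fold is EC₅₀ against the mutant strain divided by EC₅₀ against WT IIIB. Both EC₅₀ values come from the 5-day MTT protection assay in MT-4 cells infected with 100–300 CCID₅₀ of virus.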

[2] = system: Human immunodeficiency virus 1; test: Resistance factor, ratio of EC50 for HIV1 harboring reverse transcriptase E138K mutant to EC50 for wild-type HIV-1 3B; format: functional; how it was run: as §1
[3] = system: Human immunodeficiency virus 1; test: Resistance factor, ratio of EC50 for HIV1 harboring reverse transcriptase L100I mutant to EC50 for wild-type HIV-1 3B; format: functional; how it was run: as §1
[4] = system: Human immunodeficiency virus 1; test: Resistance factor, ratio of EC50 for HIV1 harboring reverse transcriptase Y181C mutant to EC50 for wild-type HIV-1 3B; format: functional; how it was run: as §1
[5] = system: Human immunodeficiency virus 1; test: Resistance factor, ratio of EC50 for HIV1 harboring reverse transcriptase Y188L mutant to EC50 for wild-type HIV-1 3B; format: functional; how it was run: as §1
[6] = system: Human immunodeficiency virus 1; test: Antiviral activity against HIV1 harboring reverse transcriptase E138K mutant infected in human MT4 cells assessed as inhibition of viral replication after 5 days by MTT assay; format: functional, organism-based; conditions: Human immunodeficiency virus 1, MT4, 120 h
[7] = system: Human immunodeficiency virus 1; test: Antiviral activity against HIV1 harboring reverse transcriptase Y188L mutant infected in human MT4 cells assessed as inhibition of viral replication after 5 days by MTT assay; format: functional, organism-based; conditions: Human immunodeficiency virus 1, MT4, 120 h
How it was run: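 MT-4 cells in exponential growth, resuspended into wells holding HIV-1 stock (IIIB, RES056 K103N/Y181C, F227L/V106A, L100I, K103N, E138K, Y181C or Y188L) at 100–300 CCID₅₀, or into mock-infected wells. Viability read by MTT reduction to formazan, measured spectrophotometrically 5 days post-infection. EC₅₀ is the concentration giving 50% protection against virus-induced cytotoxicity.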

[8] = system: Human immunodeficiency virus 1; test: Antiviral activity against HIV1 harboring reverse transcriptase L100I mutant infected in human MT4 cells assessed as inhibition of viral replication after 5 days by MTT assay; format: functional, organism-based; conditions: Human immunodeficiency virus 1, MT4, 120 h
[9] = system: Human immunodeficiency virus 1; test: Antiviral activity against HIV1 harboring reverse transcriptase F227L/V106A double mutant infected in human MT4 cells assessed as inhibition of viral replication after 5 days by MTT assay; format: functional, organism-based; conditions: Human immunodeficiency virus 1, MT4, 120 h
[10] = system: Human immunodeficiency virus 1; test: Antiviral activity against wild-type HIV-1 3B infected in human MT4 cells assessed as inhibition of viral replication after 5 days by MTT assay; format: functional, organism-based; conditions: Human immunodeficiency virus 1, 3B, MT4, 120 h
[11] = system: Human immunodeficiency virus 1; test: Resistance factor, ratio of EC50 for HIV1 harboring reverse transcriptase F227L/V106A mutant to EC50 for wild-type HIV-1 3B; format: functional; how it was run: as §1
[12] = system: Human immunodeficiency virus 1; test: Antiviral activity against HIV1 harboring reverse transcriptase K103N mutant infected in human MT4 cells assessed as inhibition of viral replication after 5 days by MTT assay; format: functional, organism-based; conditions: Human immunodeficiency virus 1, MT4, 120 h
[13] = system: Human immunodeficiency virus 1; test: Antiviral activity against HIV1 harboring reverse transcriptase Y181C mutant infected in human MT4 cells assessed as inhibition of viral replication after 5 days by MTT assay; format: functional, organism-based; conditions: Human immunodeficiency virus 1, MT4, 120 h
[14] = system: MT4; test: Cytotoxicity against human MT4 cells assessed as decrease in cell viability after 5 days by MTT assay; format: cell-based; conditions: mt4, 120 h
How it was run: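 Mock-infected MT-4 cells, exponentially growing, seeded with compound in culture medium without virus; run in parallel with the antiviral assay. Viability read spectrophotometrically by MTT reduction five days later.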

[15] = system: Human immunodeficiency virus 1; test: Antiviral activity against HIV-1 RES056 harboring reverse transcriptase K103N/Y181C double mutant infected in human MT4 cells assessed as inhibition of viral replication after 5 days by MTT assay; format: functional, organism-based; conditions: Human immunodeficiency virus 1, RES056, MT4, 120 h
[16] = Selectivity index, ratio of CC50 for human MT4 cells to EC50 for wild-type HIV1 3B; format: toxicity; conditions: read-out: Ratio CC50/EC50
How it was run: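 Wild-type HIV-1 IIIB at 100–300 CCID50 added to MT-4 cells with compound, with mock-infected wells in parallel. MTT viability was read at day 5. […] SI = CC50/EC50.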

[17] = Selectivity index, ratio of CC50 for human MT4 cells to EC50 for HIV-1 RES056 harboring reverse transcriptase K103N/Y181C double mutant infected in human MT4 cells; format: toxicity, cell-based; conditions: read-out: Ratio CC50/EC50
How it was run: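 SI is CC₅₀ divided by EC₅₀, both by MTT after 5 days in MT-4 cells. CC₅₀ comes from mock-infected cultures run in parallel and is the concentration reducing their viability by 50%. EC₅₀ comes from cultures infected with the given mutant strain at 100–300 CCID₅₀.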

Structure (SMILES)	EC50 [10]	CC50 [14]	EC50 [15]	selectivity ratio [16]	selectivity ratio [17]	other results
CC(C)Nc1cccnc1N1CCN(C(=O)c2cc3cc(NS(C)(=O)=O)ccc3[nH]2)CC1 [DELAVIRDINE]	38 nM					Ratio EC50 [1]: 78.9; Ratio EC50 [2]: 1.3; Ratio EC50 [3]: 66.8; Ratio EC50 [4]: 64.7; Ratio EC50 [5]: 22.1; EC50 [6]: 51 nM; EC50 [7]: 840 nM; EC50 [8]: 2540 nM; EC50 [9]: 2270 nM; Ratio EC50 [11]: 59.7; EC50 [12]: 3000 nM; EC50 [13]: 2460 nM
Cc1cn([C@H]2C[C@H](N=[N+]=[N-])[C@@H](CO)O2)c(=O)[nH]c1=O [ZIDOVUDINE]		> 7480 nM	11 nM			EC50 [8]: 5 nM; EC50 [12]: 8 nM
CCOC(=O)CCn1cc(CNC(=O)c2cnc(Nc3ccc(C#N)cc3)cc2Oc2c(C)cc(C)cc2C)nn1	847 nM	21500 nM	> 21500 nM	25	< 1	
Cc1cc(C)c(Oc2cc(Nc3ccc(C#N)cc3)ncc2C(=O)NCc2cn(Cc3cccc(Cl)c3)nn2)c(C)c1	104 nM	187000 nM	> 187000 nM	1800	< 1	
Cc1cccc(Cn2cc(CNC(=O)c3cnc(Nc4ccc(C#N)cc4)cc3Oc3c(C)cc(C)cc3C)nn2)c1	106 nM	114000 nM	> 114000 nM	1070	< 1	
Cc1cc(C)c(Oc2cc(Nc3ccc(C#N)cc3)ncc2C(=O)NCc2cn(Cc3cccc(F)c3)nn2)c(C)c1	79 nM	≥ 205000 nM	> 205000 nM			
Cc1ccc(Cn2cc(CNC(=O)c3cnc(Nc4ccc(C#N)cc4)cc3Oc3c(C)cc(C)cc3C)nn2)cc1	167 nM	165000 nM	> 165000 nM	990	< 1	
CCOC(=O)Cn1cc(CNC(=O)c2cnc(Nc3ccc(C#N)cc3)cc2Oc2c(C)cc(C)cc2C)nn1	653 nM	9530 nM	> 9530 nM	15	< 1	
Cc1cc(C)c(Oc2cc(Nc3ccc(C#N)cc3)ncc2C(=O)NCc2cn(Cc3ccccc3C)nn2)c(C)c1	77 nM	≥ 164000 nM	> 164000 nM			
Cc1cc(C#N)cc(C)c1Oc1nc(Nc2ccc(C#N)cc2)nc(N)c1Br [ETRAVIRINE]						EC50 [7]: 11 nM; EC50 [9]: 5 nM
Cc1cc(C)c(Oc2cc(Nc3ccc(C#N)cc3)ncc2C(=O)NCc2cn(Cc3cccc(C#N)c3)nn2)c(C)c1	25 nM	≥ 130000 nM	> 130000 nM			
Cc1cc(C)c(Oc2cc(Nc3ccc(C#N)cc3)ncc2C(=O)NCc2cn(Cc3cccc([N+](=O)[O-])c3)nn2)c(C)c1	37 nM	≥ 156000 nM	> 156000 nM			

— ChEMBL document CHEMBL4152200, “Targeting the entrance channel of NNIBP: Discovery of diarylnicotinamide 1,4-disubstituted 1,2,3-triazoles as novel HIV-1 NNRTIs with high potency against wild-type and E138K mutant virus” (Eur J Med Chem, 2018)
